Measured values of several laboratories.
Lines come from different studies, so protocols differ.
Organism: Human immunodeficiency virus 1
Read-out: viral replication

O=C(O)c1cc(O)c(O)c(O)c1
IC50 (inhibitor; CEM-GFP; 8 days): 0.19 µg/mL

CN1CC[C@H](c2c(O)cc(O)c3c(=O)cc(-c4ccccc4Cl)oc23)[C@H](O)C1
EC50 (inhibitor; human PBMC; 6 days): 0.02 µM

C[C@@H](O[C@H]1OCCN(Cc2n[nH]c(=O)[nH]2)[C@H]1c1ccc(F)cc1)c1cc(C(F)(F)F)cc(C(F)(F)F)c1
IC50 (inhibitor, ELISA; human PBMC, BAL): 6.4 µM

CC(C)(C)NC(=O)[C@@H]1C[C@@H]2CCCC[C@@H]2CN1C[C@@H](O)[C@H](Cc1ccccc1)NC(=O)[C@H](CC(N)=O)NC(=O)c1ccc2ccccc2n1
IC50 (inhibitor; T-lymphoid): 0.021 µM

Cc1cn([C@H]2C[C@H](N=[N+]=[N-])[C@@H](CO)O2)c(=O)[nH]c1=O
IC50 (inhibitor, ELISA; human PBMC, NL43; 7 days): 0.005 µM

c1cc(CN2CCCNCCNCCCNCC2)ccc1CN1CCCNCCNCCCNCC1
IC90 (inhibitor; MAGI, BAL): > 10 µM

Cc1cn([C@H]2C[C@H](N=[N+]=[N-])[C@@H](CO)O2)c(=O)[nH]c1=O
IC50 (inhibitor, luciferase; TZM-bl; 48 h): 0.043 µg/mL

O=C(O)c1cc(F)cc(Cn2ccc3ccc(-c4ccc5ccn(Cc6cccc(OC(F)(F)F)c6)c5c4)cc32)c1
IC50 (inhibitor; BAL): 1.4 µM

O=C1C[C@@H](c2ccc(O)cc2)Oc2cc(O)cc(O)c21
EC50 (inhibitor; human PBMC; 6 days): > 30 µM

O=c1oc2c(O)c(O)cc3c(=O)oc4c(O)c(O)cc1c4c23
IC50 (inhibitor; CEM-GFP; 8 days): 73 µg/mL

COC(=O)c1cccc(Cn2ccc3ccc(-c4ccc5ccn(Cc6cccc(C(=O)O)c6)c5c4)cc32)c1
IC90 (inhibitor; MAGI, BAL): 38.4 µM

COc1cc(F)ccc1-c1ncnc(Nc2cccc(C[S@](C)(=N)=O)c2)n1
EC50 (inhibitor; human PBMC; 6 days): 3.4 µM

CC(C)(C)NC(=O)[C@@H]1C[C@@H]2CCCC[C@@H]2CN1C[C@@H](O)[C@H](Cc1ccccc1)NC(=O)[C@H](CC(N)=O)NC(=O)c1ccc2ccccc2n1
IC50 (MT2): 0.019 µM

C[N+](C)(C)CCCn1c(=O)c2cc(Br)c3c(=O)n(CCC[N+](C)(C)C)c(=O)c4c5[nH]c6ccccc6[nH]c5c(c1=O)c2c34
IC50 (TZM-bl, NL43; 48 h): > 5 µM

OCc1cc(C(O)CNCCCCCCOCCCCc2ccccc2)ccc1O (stereo not drawn)
EC50 (inhibitor; TZM-bl): 20 µM
